Assays:
[1] = biological target: T1, GABA-A receptor; alpha-2/beta-3/gamma-2 (Homo sapiens, UniProt P18507+P28472+P47869); assay: Displacement of [3H]Ro-151788 from human GABA-A receptor alpha-2-beta-3-gamma-2 subunits expressed in L(tk-) cells (<50% inhibition at 2 uM); type: cell-based
T1 sequence (P18507 whole entry): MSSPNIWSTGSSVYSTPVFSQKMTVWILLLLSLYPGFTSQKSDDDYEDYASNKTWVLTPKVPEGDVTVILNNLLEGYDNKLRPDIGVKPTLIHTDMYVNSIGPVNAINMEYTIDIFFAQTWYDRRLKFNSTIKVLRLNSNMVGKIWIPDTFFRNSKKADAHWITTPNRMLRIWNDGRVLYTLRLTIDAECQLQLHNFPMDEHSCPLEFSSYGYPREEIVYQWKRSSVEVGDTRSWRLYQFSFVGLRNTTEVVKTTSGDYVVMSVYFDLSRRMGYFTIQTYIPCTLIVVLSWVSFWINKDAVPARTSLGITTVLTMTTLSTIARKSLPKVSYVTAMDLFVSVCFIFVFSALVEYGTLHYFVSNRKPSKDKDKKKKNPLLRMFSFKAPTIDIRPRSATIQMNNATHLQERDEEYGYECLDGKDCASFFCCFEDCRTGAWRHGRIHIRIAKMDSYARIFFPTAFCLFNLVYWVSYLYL
T1 sequence (P28472 whole entry): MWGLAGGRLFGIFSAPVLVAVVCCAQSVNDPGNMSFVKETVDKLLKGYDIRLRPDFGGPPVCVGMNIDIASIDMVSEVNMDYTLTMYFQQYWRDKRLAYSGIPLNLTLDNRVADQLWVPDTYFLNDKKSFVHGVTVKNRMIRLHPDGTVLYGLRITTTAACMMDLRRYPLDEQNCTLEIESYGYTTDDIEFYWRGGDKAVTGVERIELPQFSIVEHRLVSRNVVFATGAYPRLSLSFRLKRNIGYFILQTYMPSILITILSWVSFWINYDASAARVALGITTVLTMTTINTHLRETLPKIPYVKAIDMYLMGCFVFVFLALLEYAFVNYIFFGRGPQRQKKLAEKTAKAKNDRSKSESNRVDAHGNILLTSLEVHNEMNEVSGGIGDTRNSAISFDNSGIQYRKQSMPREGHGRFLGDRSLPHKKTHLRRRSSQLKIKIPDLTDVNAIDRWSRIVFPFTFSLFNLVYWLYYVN
T1 sequence (P47869 whole entry): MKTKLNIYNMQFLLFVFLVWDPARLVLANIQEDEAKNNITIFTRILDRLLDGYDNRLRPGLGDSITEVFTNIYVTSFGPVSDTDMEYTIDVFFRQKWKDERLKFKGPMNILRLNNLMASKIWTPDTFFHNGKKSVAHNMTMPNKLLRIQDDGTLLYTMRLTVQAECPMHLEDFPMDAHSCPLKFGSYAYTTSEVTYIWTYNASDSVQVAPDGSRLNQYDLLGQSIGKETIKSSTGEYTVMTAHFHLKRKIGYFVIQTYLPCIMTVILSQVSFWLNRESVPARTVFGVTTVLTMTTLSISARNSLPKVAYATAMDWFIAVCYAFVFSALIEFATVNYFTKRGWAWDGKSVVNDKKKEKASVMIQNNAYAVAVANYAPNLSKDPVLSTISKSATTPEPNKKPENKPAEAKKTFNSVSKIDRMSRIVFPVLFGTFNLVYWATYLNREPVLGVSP

[2] = biological target: T2, GABA-A receptor; alpha-5/beta-3/gamma-2 (Homo sapiens, UniProt P18507+P28472+P31644); assay: Displacement of [3H]Ro-151788 from human GABA-A receptor alpha-5-beta-3-gamma-2 subunits expressed in L(tk-) cells; type: cell-based
T2 sequence (P18507 whole entry): T1 sequence (P18507 whole entry)
T2 sequence (P28472 whole entry): T1 sequence (P28472 whole entry)
T2 sequence (P31644 whole entry): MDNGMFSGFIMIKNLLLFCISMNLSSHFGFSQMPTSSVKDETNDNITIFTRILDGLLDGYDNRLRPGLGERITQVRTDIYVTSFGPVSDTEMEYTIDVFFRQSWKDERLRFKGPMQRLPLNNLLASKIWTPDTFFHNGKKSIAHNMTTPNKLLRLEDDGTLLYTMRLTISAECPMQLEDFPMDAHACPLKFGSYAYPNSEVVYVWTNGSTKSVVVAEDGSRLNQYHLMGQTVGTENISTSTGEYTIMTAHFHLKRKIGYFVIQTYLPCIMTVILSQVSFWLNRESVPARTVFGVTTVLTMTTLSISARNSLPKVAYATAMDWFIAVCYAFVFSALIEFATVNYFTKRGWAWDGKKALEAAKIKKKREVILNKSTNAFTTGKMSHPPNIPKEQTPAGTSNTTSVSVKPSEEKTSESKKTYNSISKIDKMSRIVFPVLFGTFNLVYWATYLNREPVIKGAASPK
Summary of the method: (§1)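 Competition binding against [3H]Ro15-1788 on cloned human α1/α2/α3/α5 β3γ2S receptors stably expressed in L(tk-) cells. Six to eight test concentrations spaced in half-log steps. Ki given as mean (SEM), n = 3-5, reported to two significant figures.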

[3] = biological target: T3, GABA-A receptor; alpha-1/beta-3/gamma-2 (Homo sapiens, UniProt P14867+P18507+P28472); assay: Displacement of [3H]Ro-151788 from human GABA-A receptor alpha-1-beta-3-gamma-2 subunits expressed in L(tk-) cells (<50% inhibition at 3 uM); type: cell-based
T3 sequence (P14867 whole entry): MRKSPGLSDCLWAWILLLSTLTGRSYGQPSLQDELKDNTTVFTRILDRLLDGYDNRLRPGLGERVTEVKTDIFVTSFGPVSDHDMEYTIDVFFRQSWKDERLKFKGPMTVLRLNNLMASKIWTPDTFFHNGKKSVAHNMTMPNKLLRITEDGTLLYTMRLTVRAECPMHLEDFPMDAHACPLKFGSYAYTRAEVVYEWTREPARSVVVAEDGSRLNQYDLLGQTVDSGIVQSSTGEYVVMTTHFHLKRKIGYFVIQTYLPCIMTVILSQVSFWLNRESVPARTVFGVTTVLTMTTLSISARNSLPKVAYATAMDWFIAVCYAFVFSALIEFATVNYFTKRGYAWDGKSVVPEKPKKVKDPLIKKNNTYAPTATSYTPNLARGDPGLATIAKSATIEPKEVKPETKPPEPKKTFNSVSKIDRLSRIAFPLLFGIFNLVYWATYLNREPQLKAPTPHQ
T3 sequence (P18507 whole entry): T1 sequence (P18507 whole entry)
T3 sequence (P28472 whole entry): T1 sequence (P28472 whole entry)

[4] = biological target: T4, GABA-A receptor; alpha-3/beta-3/gamma-2 (Homo sapiens, UniProt P18507+P28472+P34903); assay: Binding affinity by displacement of [3H]Ro-151788 from recombinant human gamma-aminobutyric-acid A receptor alpha3,beta3,gamma2 stably expressed in L cells; type: cell-based; summary of the method: as §1
T4 sequence (P18507 whole entry): T1 sequence (P18507 whole entry)
T4 sequence (P28472 whole entry): T1 sequence (P28472 whole entry)
T4 sequence (P34903 whole entry): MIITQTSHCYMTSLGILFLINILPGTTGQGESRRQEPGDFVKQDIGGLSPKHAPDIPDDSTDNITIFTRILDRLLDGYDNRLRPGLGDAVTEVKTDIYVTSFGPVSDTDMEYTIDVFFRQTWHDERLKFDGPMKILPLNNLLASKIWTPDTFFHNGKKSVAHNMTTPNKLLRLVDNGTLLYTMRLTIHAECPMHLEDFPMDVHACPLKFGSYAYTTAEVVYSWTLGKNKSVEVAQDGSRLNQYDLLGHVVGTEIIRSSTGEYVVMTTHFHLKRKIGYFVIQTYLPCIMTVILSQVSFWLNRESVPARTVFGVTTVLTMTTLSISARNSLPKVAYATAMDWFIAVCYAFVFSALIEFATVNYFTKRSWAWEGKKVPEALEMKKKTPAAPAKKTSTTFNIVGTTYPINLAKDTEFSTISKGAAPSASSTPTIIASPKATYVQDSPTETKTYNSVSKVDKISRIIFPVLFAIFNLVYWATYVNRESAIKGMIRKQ

[5] = biological target: T5, GABA-A receptor; alpha-1/beta-3/gamma-2 (Homo sapiens) (UniProt P14867+P18507+P28472); assay: Modulatory effect on coapplication with GABA at human Gamma-aminobutyric acid A receptor alpha-1-beta-3-gamma-2 expressed in Xenopus oocytes; type: cell-based; conditions: Oocyte
Summary of the method: (§2)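 Two-electrode voltage clamp of Xenopus oocytes transiently expressing human α1, α2 or α3 β3γ2S receptors. Test compound is co-applied with GABA at its EC20 (GABA range 4-30 µM). Result is the % change in GABA current, mean (SEM), n = 3-7, at the stated test compound concentration (µM).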

[6] = biological target: T1, GABA-A receptor; alpha-2/beta-3/gamma-2; assay: Displacement of [3H]Ro-151788 from human Gamma-aminobutyric acid A receptor alpha-2-beta-3-gamma-2 stably expressed in L(tk-) cells; type: cell-based; summary of the method: as §1
[7] = biological target: T2, GABA-A receptor; alpha-5/beta-3/gamma-2; assay: Inhibition of [3H]Ro-151788 binding to human GABA A receptor (alpha-5-beta-3-gamma-2) stably expressed in L(tk-) cells.; type: cell-based; summary of the method: as §1
[8] = biological target: T3, GABA-A receptor; alpha-1/beta-3/gamma-2; assay: Inhibition of [3H]Ro-151788 binding to human GABA A receptor (alpha-1-beta-3-gamma-2) stably expressed in L(tk-) cells.; type: cell-based
[9] = biological target: GABA-A receptor; alpha-2/beta-3/gamma-2 (Homo sapiens) (UniProt P18507+P28472+P47869); assay: Modulatory effect on coapplication with GABA at human Gamma-aminobutyric acid A receptor alpha-2-beta-3-gamma-2 expressed inXenopus oocytes; type: cell-based; conditions: Oocyte; summary of the method: as §2
[10] = biological target: GABA-A receptor; alpha-3/beta-3/gamma-2 (Homo sapiens) (UniProt P18507+P28472+P34903); assay: Modulatory effect on coapplication with GABA at human Gamma-aminobutyric acid A receptor alpha-3-beta-3-gamma-2 in Xenopus oocytes.; type: cell-based; conditions: Oocyte; summary of the method: as §2
[11] = biological target: T5, GABA-A receptor; alpha-1/beta-3/gamma-2 (Homo sapiens); assay: Modulatory effect on coapplication with GABA at human Gamma-aminobutyric acid A receptor alpha-1-beta-3-gamma-2 in Xenopus oocyte.; summary of the method: as §2
[12] = biological target: T2, GABA-A receptor; alpha-5/beta-3/gamma-2; assay: Displacement of [3H]Ro-151788 from human GABA-A receptor alpha-5-beta-3-gamma-2 subunits expressed in L(tk-) cells (<50% inhibition at 2 uM); type: cell-based
[13] = biological target: T3, GABA-A receptor; alpha-1/beta-3/gamma-2; assay: Displacement of [3H]Ro-151788 from human GABA-A receptor alpha-1-beta-3-gamma-2 subunits expressed in L(tk-) cells (<50% inhibition at 10 uM); type: cell-based
[14] = biological target: T3, GABA-A receptor; alpha-1/beta-3/gamma-2; assay: Displacement of [3H]Ro-151788 from human GABA-A receptor alpha-1-beta-3-gamma-2 subunits expressed in L(tk-) cells (<50% inhibition at 100 uM); type: cell-based

Structure (SMILES) | Ki [1] [nM] | Ki [2] [nM] | Ki [3] [nM] | Ki [4] [nM] | EC20 [5] [%] | Ki [6] [nM] | Ki [7] [nM] | Ki [8] [nM] | percent modulation of GABA EC20 response [9] [%] | percent modulation of GABA EC20 response [10] [%] | percent modulation of GABA EC20 response [11] [%] | Ki [12] [nM] | Ki [13] [µM] | Ki [14] [µM]
COc1ccc(-c2cc(-c3nc(C)no3)c(=O)n(C)c2-c2ccncc2)cc1 | > 667 | > 667 | > 1000 | > 1000 | – | – | – | – | – | – | – | – | – | –
COc1ccc(-c2cc(-c3cccs3)c(=O)n(C)c2-c2ccncc2)cc1 | – | – | – | 15 | 9 | 23 | 350 | 30 | 15 | 36 | – | – | – | –

The next lines start with the values.

Ki [1] [nM] | Ki [2] [nM] | Ki [3] [nM] | Ki [4] [nM] | EC20 [5] [%] | Ki [6] [nM] | Ki [7] [nM] | Ki [8] [nM] | percent modulation of GABA EC20 response [9] [%] | percent modulation of GABA EC20 response [10] [%] | percent modulation of GABA EC20 response [11] [%] | Ki [12] [nM] | Ki [13] [µM] | Ki [14] [µM] | Structure (SMILES)
– | – | – | 860 | – | 1800 | – | – | -16 | 8 | 7 | > 667 | – | – | COc1ccc(-c2cc(C#N)c(=O)n(C)c2-c2ccc(N(C)C)cc2)cc1
– | – | – | 250 | – | 600 | > 667 | – | 81 | 132 | 181 | – | > 3 | – | COC(=O)c1cc(-c2ccc(OC)cc2)c(-c2ccc(N(C)C)cc2)n(C)c1=O
– | – | – | > 30000 | – | > 30000 | > 667 | – | – | – | – | – | – | > 30 | COc1ccc(-c2cc(C#N)c(O)nc2-c2ccc(N(C)C)cc2)cc1

From ChEMBL document CHEMBL1136055, “3-Heteroaryl-2-pyridones: benzodiazepine site ligands with functional delectivity for alpha 2/alpha 3-subtypes of human GABA(A) receptor-ion channels” (J Med Chem, 2002)
